Only a selection was taken, and hits are over-represented in it overall.
A1 apoptosis 2 – blocks A1, raising caspase activity; MEF A1-2A-BIM cells, caspase-Glo luminescence, 3 h; percent of clofoctol response, DMSO zero; caspase activation, % (concentration not given with the values); 24,000 tested, under 10 active; AID 2465; in the data active = caspase activation above about 5.9%
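System: mouse embryonic fibroblasts co-expressing A1 and BIM (A1-2A-BIM), primed for A1 dependence; amount: 2500 cells/well; doses: 50 nL pinned compound; schedule: cells settled overnight, compound exposure 3 h at 37 °C, 5% CO2; detection: Caspase-Glo 3/7 luminescence, 1 h at room temperature; read-out: Caspase-3/7 activation, seen as rise in luminescence signal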
T cruzi intra – blocks T. cruzi growth inside host cells; intracellular Trypanosoma cruzi in host cells, plate reader; activity score (inhibition), % at 5.01 µM; 4.9% of 22,000 active; in the data active = activity score above about 55%;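 note: parasites and compound incubated about four days before reading; 0% = median of neutral control wells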
INS-1E rescue – INS-1E beta cell protection from cytokine death; INS-1E cytokine-induced death, ATP luminescence, 48 h; normalised: neutral wells 0, positive control 100; protection from cytokine-induced ATP loss, % at 10 µM; 0.1% of 20,000 active; AID 488910;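 active = mean replicate protection from cytokine-induced ATP loss at least 50% and at least 75% of replicates each reaching 50%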
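Assay system – rat INS-1E insulinoma cell line · Quantity – 8000 cells per well · Buffer or medium – RPMI without phenol red, 5% FBS · Schedule – 48 h co-treatment, 10 min post-lysis read · Technique – luminescent ATP assay (CellTiter-Glo)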
* = called active by the depositor; ? = inconclusive; nt = not tested or not shown.

SMILES	A1 apoptosis 2	T cruzi intra	INS-1E rescue
C[C@H]1CN([C@@H](C)CO)C(=O)Cc2cc(NC(=O)Nc3cccc4ccccc34)ccc2O[C@@H]1CN(C)Cc1ccc(C(F)(F)F)cc1	-0.3	69.2*	-52.0
CC(C)NC(=O)Nc1ccc2c(c1)CC(=O)N([C@H](C)CO)C[C@H](C)[C@H](CN(C)Cc1ccc(C(=O)Nc3ccccc3N)cc1)O2	nt	68.1*	5.5
C[C@H]1CN([C@@H](C)CO)C(=O)Cc2cc(NS(=O)(=O)c3cccs3)ccc2O[C@@H]1CN(C)S(=O)(=O)c1ccccc1	-0.7	-19.0	-5.3
O=C(CCCCCC(=O)Nc1ccccc1O)N/N=C\c1cc(O)ccc1O	0.2	38.1	45.3
C[C@H]1CN([C@@H](C)CO)C(=O)Cc2cc(NC(=O)Nc3ccc(F)cc3)ccc2O[C@@H]1CN(C)Cc1ccc(C(=O)Nc2ccccc2N)cc1	-0.6	33.0	5.8
C[C@H](CO)N1C[C@H](C)[C@H](CN(C)Cc2ccc(Oc3ccccc3)cc2)Oc2ccc(NC(=O)Nc3ccc(C(F)(F)F)cc3)cc2CC1=O	1.6	63.7*	-51.7
C[C@@H]1CCCCO[C@H](CN(C)Cc2ccc(C(F)(F)F)cc2)[C@@H](C)CN([C@H](C)CO)C(=O)c2cc(NC(=O)Nc3cccc4ccccc34)ccc2O1	nt	74.0*	-4.0
O=C(CCCCCC(=O)Nc1ccccc1O)N/N=C/c1cccc(C(=O)O)c1	0.7	-4.4	-15.3
C[C@H](CO)N1C[C@H](C)[C@H](CN(C)Cc2ccc(Oc3ccccc3)cc2)Oc2ccc(NC(=O)Cc3cn(C)c4ccccc34)cc2CC1=O	nt	19.1	-23.1
O=C(NO)c1cccc(C(=O)N/N=C/c2ccc([N+](=O)[O-])c(O)c2)c1	-1.2	4.8	2.6
C[C@@H]1CN([C@@H](C)CO)C(=O)c2cc(NS(=O)(=O)c3ccc(F)cc3)ccc2O[C@H]1CN(C)Cc1ccc(C(=O)Nc2ccccc2N)cc1	1.5	57.4*	-5.1
O=C(N/N=C/c1cc2ccccc2n1S(=O)(=O)c1ccccc1)c1ccccc1O	-0.9	0.2	4.8
O=C1O[C@@H](c2ccccc2)[C@@H](c2ccccc2)N2[C@@H](c3ccccc3OCCO)[C@]3(C(=O)Nc4ccccc43)[C@@H](C(=O)Nc3nc4ccccc4s3)[C@H]12	-0.7	nt	nt
COC(=O)c1c2oc(c1C(=O)OC)C(=O)N[C@@H](Cc1ccccc1)Cn1cc(nn1)[C@H](Cc1ccccc1)NC(=O)N[C@@H](CO)CC2	0.1	nt	nt
COC(=O)CCCCCCC(=O)N/N=C/c1ccccc1Br	nt	4.4	21.8
C[C@H](CO)N1C[C@H](C)[C@@H](CN(C)S(=O)(=O)c2ccc(-c3ccccc3)cc2)OCc2cnnn2CCCC1=O	0.7	79.5*	nt
O=C(CCCCCCC(=O)N/N=C/c1ccc(Br)o1)NO	-0.1	nt	nt
C[C@@H]1CN([C@@H](C)CO)C(=O)Cc2cc(NS(=O)(=O)c3ccc(F)cc3)ccc2O[C@@H]1CN(C)Cc1ccc(C(F)(F)F)cc1	-1.2	?	-40.6
Cc1noc(C)c1S(=O)(=O)N(C)C[C@@H]1OCCCC[C@H](C)Oc2ccc(NC(=O)Nc3ccc(C(F)(F)F)cc3)cc2C(=O)N([C@H](C)CO)C[C@H]1C	0.1	nt	nt
C[C@@H]1CN([C@H](C)CO)C(=O)Cc2cc(NS(=O)(=O)c3ccc(F)cc3)ccc2O[C@@H]1CN(C)Cc1ccc(C(F)(F)F)cc1	nt	60.4*	-48.4
C[C@H]1CN([C@@H](C)CO)C(=O)c2cc(NC(=O)Nc3ccc(C(F)(F)F)cc3)ccc2O[C@@H]1CN(C)C(=O)Nc1ccc(F)cc1	0.0	-3.4	1.7
CCOc1cccc(/C=N/NC(=O)CCCCCCC(=O)OC)c1OCC	-0.2	0.7	6.0
C[C@@H]1CCCCO[C@@H](CN(C)Cc2ccc(Cl)c(Cl)c2)[C@@H](C)CN([C@H](C)CO)C(=O)c2cc(NC(=O)Nc3ccccc3)ccc2O1	nt	77.9*	-5.2
CCN(CC)c1ccc(/C=N/NC(=O)c2ccccc2O)c(O)c1	-9.0	nt	nt
C[C@@H]1CCCCO[C@@H](CN(C)Cc2ccc(Cl)c(Cl)c2)[C@H](C)CN([C@H](C)CO)C(=O)c2cc(NC(=O)Nc3ccc4c(c3)OCO4)ccc2O1	1.5	nt	nt
C[C@H]1CN([C@@H](C)CO)C(=O)Cc2cc(NS(=O)(=O)c3ccc(F)cc3)ccc2O[C@@H]1CN(C)Cc1ccc(C(F)(F)F)cc1	nt	61.3*	-17.2
C[C@@H]1CCCCO[C@@H](CN(C)S(=O)(=O)c2ccccc2)[C@@H](C)CN([C@H](C)CO)C(=O)c2cc(NC(=O)Nc3ccc(C(F)(F)F)cc3)ccc2O1	-0.1	68.6*	-12.9

Bioassay records: PubChem, Broad Institute
